Compound activity deposited in PubChem by Sanford-Burnham Center for Chemical Genomics.
A selection: hits, their analogues and other compounds. The true share with any hit is near 1.7%.
SUMO1-SIM PPI: SUMO1-SIM interaction modulation. SUMO1 binding to a labelled peptide, TR-FRET, 1 h. inhibition, % at 20 µM. actives 0.33% (n = 360,000). AID 602429; in the data active = inhibition above about 37%
Target sequence (P63165 whole entry, looked up): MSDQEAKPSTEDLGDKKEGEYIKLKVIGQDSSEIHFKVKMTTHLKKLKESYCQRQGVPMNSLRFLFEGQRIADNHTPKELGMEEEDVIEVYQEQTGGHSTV
Scp1 inh: blocks human Scp-1 phosphatase activity; Q9GZU7; Recombinant Scp1, phosphopeptide, malachite green phosphate absorbance; inhibition, % at 20 µM; actives 0.88% (n = 340,000); AID 493091;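 active = inhibition above about 50% at 20 µM, limit read from the data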;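 also: plate controls were DMSO wells with enzyme for no effect and wells lacking enzyme for full effect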
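System: SCP-1 catalytic domain; Reagent: Phospho 17-mer peptide substrate; Doses: one concentration, 20 µM, with 1.0% DMSO; Incubation: 45 min room-temperature reaction, 5 min colour, 30 min stabiliser; Signal: Phosphate-binding colour reagent, absorbance read at 630 nm.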
LMPTP block: blocks human LMPTP phosphatase; P24666; recombinant LMPTP-A, OMFP fluorogenic substrate, fluorescence intensity; inhibition, % at 20 µM; actives 0.22% (n = 360,000); AID 651560;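 active = compounds that cut the enzyme signal by at least half of the control window in the single-dose screen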;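 also: plate controls were DMSO wells with enzyme plus substrate for no effect and substrate without enzyme for full effect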
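Assay system: LMPTP-A enzyme. Input: 0.625 nM LMPTP-A final. Probe or stimulus: 400 µM OMFP. Compound dosing: single 20 µM dose. Schedule: 50 min dark incubation at room temperature. Detection: fluorescence intensity of OMFP turnover product. Read-out: percent inhibition versus substrate-only and uninhibited controls. Benchmarks: no-enzyme low control, uninhibited high control.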
DNMT1 block: blocks human DNA methyltransferase DNMT1. inhibition (reported as % activation of signal), % at 10 µM. actives 0.83% (n = 360,000). DNMT1 molecular beacon, Hinp1I cleavage, fluorescence; in the data active = inhibition above about 50%
STEP block: inhibitors of human striatal-enriched phosphatase STEP; P54829; recombinant STEP, OMFP fluorogenic substrate, fluorescence; inhibition, % at 20 µM; actives 0.25% (n = 360,000);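 active = inhibition at 20 µM, scaled per plate between control wells, above about 37%, limit read from the data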;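 also: 0% = DMSO with enzyme and substrate and 100% = substrate only without enzyme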
Target sequence (P54829 whole entry, looked up): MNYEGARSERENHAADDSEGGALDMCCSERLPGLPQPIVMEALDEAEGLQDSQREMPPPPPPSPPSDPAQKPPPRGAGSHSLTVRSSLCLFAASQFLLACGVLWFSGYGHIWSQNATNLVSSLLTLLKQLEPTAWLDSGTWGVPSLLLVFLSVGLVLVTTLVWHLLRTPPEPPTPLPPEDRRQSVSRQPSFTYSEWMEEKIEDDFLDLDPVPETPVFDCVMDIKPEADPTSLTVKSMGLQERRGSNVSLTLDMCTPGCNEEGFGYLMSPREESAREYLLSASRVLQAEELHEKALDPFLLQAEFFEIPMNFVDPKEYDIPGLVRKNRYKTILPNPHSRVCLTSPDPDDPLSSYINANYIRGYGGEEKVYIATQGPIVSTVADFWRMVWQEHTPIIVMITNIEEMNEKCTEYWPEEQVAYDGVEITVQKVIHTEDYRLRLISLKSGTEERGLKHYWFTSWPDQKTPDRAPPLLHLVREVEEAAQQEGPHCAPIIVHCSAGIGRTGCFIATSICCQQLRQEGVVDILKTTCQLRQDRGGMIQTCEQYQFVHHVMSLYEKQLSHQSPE
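Test system: STEP tyrosine phosphatase / Reagent: OMFP at 25 µM / Doses: 20 µM, 1% DMSO / Read-out: percent inhibition scaled to no-enzyme and uninhibited-enzyme controls, plate-pattern corrected / Detection: FITC-channel fluorescence of OMFP product / Medium: Bis-Tris buffer pH 6.0, 2.5 mM DTT, 0.005% Tween 20 / Schedule: 20 min at room temperature, dark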
Active calls of the source: *; . = no result given.

SMILES | SUMO1-SIM PPI | Scp1 inh | LMPTP block | DNMT1 block | STEP block
CC[C@H]1OC(=O)[C@H](C)[C@@H](O[C@H]2C[C@@](C)(OC)[C@@H](O)[C@H](C)O2)[C@H](C)[C@@H](O[C@@H]2O[C@H](C)C[C@H](N(C)C)[C@H]2O)[C@](C)(O)C[C@@H](C)C(=O)[C@H](C)[C@@H](O)[C@]1(C)O | 14 | 8 | 75* | 77* | 1
CC1(C)C2CCC1(CS(=O)(=O)N1CCN(c3ccc(F)cc3)CC1)C(=O)C2 (stereo unspecified) | 0 | -5 | 1 | -1 | 0
CC1=C(C#N)C(=O)NC(=O)/C1=C\c1ccc(-c2cc(C)c(C)cc2[N+](=O)[O-])o1 | 18 | 78* | 3 | 13 | 5
O=C(CCN1C(=O)/C(=C\C=C\c2ccccc2)SC1=S)Nc1ccc(C(=O)O)cc1 | 0 | 88* | 83* | 17 | 87*
COc1cc(/C=N/NC(=O)c2cc(O)cc(O)c2)ccc1OC(=O)c1ccccc1 | 34 | 62* | 13 | 77* | 67*
CCCCn1c(NS(=O)(=O)c2ccccc2)c(S(=O)(=O)c2ccc(C)cc2)c2nc3ccccc3nc21 | 48* | -11 | 25 | 80* | 2
Nc1cccc2cc(S(=O)(=O)O)ccc12 | 25 | 62* | 4 | 62* | 22
O=C(Nc1ccc(Cl)c(Cl)c1)Nc1nnc(CC2=CCCCC2)s1 | -1 | -6 | 0 | 3 | -1
CCCCn1c(SCC(=O)NCc2ccco2)nnc1-c1ccco1 | 3 | 0 | 0 | 0 | 0
O=C(CCC(=O)Nc1ccccc1Cl)NNC(=O)Nc1cccc([N+](=O)[O-])c1 | -28 | 0 | 0 | 2 | -1
CC1(C(=O)NS(=O)(=O)Cc2cccc(Cl)c2)CCN1C(=O)C1(c2ccc(Cl)cc2)CCC1 (stereo unspecified) | 10 | . | -1 | 2 | 2
CN=c1scc(-c2ccccc2F)n1/N=C/c1ccc(O)c(O)c1O | -14 | 22 | 57* | -10 | 8
CCOc1ccccc1NC(=O)CCc1nnc2ccc(N3CCC(C)CC3)nn12 | 4 | -5 | -2 | 98* | 1
CCOC(=O)C1CCN(c2nc(N)c3c(N)nc(SCC(=O)O)cc3c2C#N)CC1 | 60* | 102* | 23 | 75* | 22
Cc1ccc(S(=O)(=O)/N=C2/C=C(Sc3ncn[nH]3)C(=O)c3ccccc32)cc1 | 93* | 25 | 8 | 77* | 2
Cc1ccccc1NC(=O)CCN1CCN(Cc2ccccc2)CC1 | -1 | -2 | -2 | -2 | -4
O=C(COC(=O)Cc1ccc(F)cc1)Nc1ccc2[nH]c(=O)[nH]c2c1 | 74* | -4 | 0 | -2 | 0
c1ccc2nc(N3CCCC3)c(N3CCCC3)nc2c1 | -6 | -9 | 2 | -3 | 2
CC1=NN(c2ccccc2)C(=O)C1(C)C | 0 | -3 | -1 | 1 | 5
O=C1NC[C@H](CCCCN2C[C@H](Cc3ccccc3)N(CCC3CCCCC3)C(=O)C2=O)N(CC2CCCCC2)C1=O | 3 | . | 2 | . | .
Cc1ccc(-c2ccc(/C=C3\C(=O)ON=C3c3ccccc3)o2)c([N+](=O)[O-])c1 | 34 | -1 | 0 | 54* | 2
Fc1cccc(CCN2CCNC[C@@H]2CC2CCCCC2)c1 | 0 | -2 | -3 | 6 | -2
COCCN(C(=O)C1CC(=O)N(Cc2ccc(C)cc2)C1)c1c(N)n(CC(C)C)c(=O)[nH]c1=O (stereo unspecified) | 1 | 0 | 1 | -2 | -3
COc1ccc(/C=N/NC(=O)CCCOc2ccc(Cl)cc2Cl)cc1[N+](=O)[O-] | -2 | -4 | 3 | -15 | 1
Cc1ccc(/C=C2\SC(=S)N(/N=C/c3cc([N+](=O)[O-])ccc3O)C2=O)o1 | 45* | 57* | 53* | 83* | 17
SMILES | SUMO1-SIM PPI | Scp1 inh | LMPTP block | DNMT1 block | STEP block
C=CCN(CC=C)S(=O)(=O)c1ccc(NC(=S)NC(=O)/C=C/c2ccccc2)cc1 | 63* | -5 | 4 | 3 | 6
CC(=O)N1C(=O)c2cccc3cccc(c23)C(=O)N1C(C)=O | . | 1 | . | . | .
Cc1cc(C)cc(C(=O)NC(CC(N)=O)c2ccc(N3CCC(Cc4ccccc4)CC3)c([N+](=O)[O-])c2)c1 (stereo unspecified) | 2 | -4 | 3 | -8 | -1
O=C(CC12CC3CC(CC(C3)C1)C2)NCC(c1ccc(F)cc1)N1CCOCC1 (stereo unspecified) | 1 | -4 | -2 | -2 | -1
CC(=O)Nc1ccc(C(=O)Nc2nc(-c3cccnc3)cs2)cc1 | 60* | 8 | 6 | -4 | 12
NC(CSC(c1ccccc1)(c1ccccc1)c1cccc2ccccc12)C(=O)O (stereo unspecified) | 0 | 2 | 3 | 69* | 3
O=C(Nc1ccc2oc(=O)ccc2c1)c1ccccc1[N+](=O)[O-] | -17 | -3 | 0 | 0 | -1
Cc1cc(OCC(=O)Nc2ccc(S(=O)(=O)NC3=NCCCCC3)cc2)c(C(C)C)cc1Cl | 1 | 16 | 5 | -12 | 1
CNC(CC(C)C)C(=O)NC1C(=O)NC(CC(N)=O)C(=O)NC2C(=O)NC3C(=O)NC(C(=O)NC(C(=O)O)c4cc(O)cc(O)c4-c4cc3ccc4O)C(O)c3ccc(c(Cl)c3)Oc3cc2cc(c3OC2OC(CO)C(O)C(O)C2OC2CC(C)(N)C(O)C(C)O2)Oc2ccc(cc2Cl)C1O (stereo unspecified) | 51* | -3 | 0 | -2 | -1
C#CC(C)OCC1CNC(=S)O1 (stereo unspecified) | 0 | . | -1 | 4 | 1
O=C(C1=C[C@@H]2[C@H]3C(=O)N(c4cccc(Cl)c4)C(=O)[C@H]3[C@@H](C(=O)c3ccc(Cl)cc3)N2C=C1)c1ccccc1 | -3 | -10 | 3 | 69* | 4
COc1ccc(Cc2nnc(NN)[nH]c2=O)cc1OC | 1 | -9 | 1 | 1 | 2
O=C(Nc1nccs1)c1cn(-c2ccccc2)nc1-c1ccncc1 | 44* | -3 | 1 | -1 | 4
CCOC(=O)C1=C(COc2ccccc2)NC(=O)NC1c1ccc(Br)cc1 (stereo unspecified) | 47* | 39 | 2 | 4 | -1
CC(=O)NS(=O)(=O)c1ccc(N=c2ssc3c2-c2ccc(C)cc2NC3(C)C)cc1 | -7 | -6 | 2 | -9 | 2
Cc1c(C(=O)NNC(=O)c2csc(N3CCOCC3)n2)oc2ccc(Br)cc12 | -4 | . | 3 | 22 | 1
CC(C)C(C(=O)O)N1C(=O)/C(=C/C=C/c2ccco2)SC1=S (stereo unspecified) | 108* | 97* | 78* | 85* | 92*
CN(C)CCNC(=O)c1cccc2nc3c(ccc4ccccc43)nc12 | -47 | 0 | -1 | 61* | 6
CCc1nnc(NC(=O)Cn2c(=O)oc3ccccc32)s1 | -4 | -10 | -2 | -1 | -2
COc1ccc2c(C)cc3nncn3c2c1 | 9 | -2 | -1 | 1 | 2
O=C(N/N=C/c1cc(Br)cc(Cl)c1O)c1ccc2c(c1)OCO2 | 30 | 91* | 74* | 2 | 99*
Cc1cc(C)c(S(=O)(=O)/N=C2\C=C(NS(=O)(=O)c3ccccc3)C(=O)c3ccccc32)c(C)c1 | -4 | -10 | 2 | -28 | 2
CCCn1nnnc1NCc1ccc(N2CCCC2)cc1 | -2 | -2 | 40 | 20 | 2
CN1/C(=C\C=[N+](C)c2ccccc2)C(C)(C)c2ccccc21 | -4 | 72* | -2 | 1 | 0
COc1ccc(C2=CC3=C(Br)C(=O)C(C)(O)C(=O)C3=CO2)cc1 (stereo unspecified) | 52* | 0 | -2 | 7 | -1
CC(/C=C1\SC(=S)N(CCCC(=O)Nc2ccc(C(=O)O)cc2)C1=O)=C\c1ccccc1 | 9 | -11 | 49* | 48 | 2
